Laboratory results from paper PMC4894453 (Scientific Reports, 2014).
≈ marks a conversion by molar mass, not a printed value. Read-outs that look alike come from different tables or passages of the source.

What was measured:
[1] = test system: Bacillus subtilis ATCC 23857; assay: MIC, microbroth dilution, Bacillus subtilis; type: cell-based; details: for MIC: Bacillus subtilis, ATCC23857, read-out: MIC against Gram-positive bacteria, BS; for MIC against Gram-positive bacteria, BS: Bacillus subtilis ATCC 23857, 18–20 h
Outline: (§1)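 CLSI microbroth dilution in Mueller-Hinton broth. Test compound at final 200–0.1 μg/ml, diluted from 10 mg/ml DMSO stocks. Plates incubated 18–20 h. MIC is the lowest concentration preventing visible growth.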

[2] = test system: methicillin-resistant Staphylococcus aureus N315; assay: MIC, microbroth dilution, MRSA; type: cell-based; details: for MIC: Staphylococcus aureus, MRSA, read-out: MIC against Gram-positive bacteria, MRSA; for MIC against Gram-positive bacteria, MRSA: S. aureus N315, 18–20 h
Outline: as §1

[3] = test system: panel of clinical relevant Gram-positive pathogens; assay: MIC, statements over the Gram-positive panel; type: cell-based; details: read-out: MIC over the Gram-positive panel
[4] = test system: Streptococcus pneumoniae R6; assay: MIC, microbroth dilution, Streptococcus pneumoniae; type: cell-based; details: for MIC: Streptococcus pneumoniae, R6, read-out: MIC against Gram-positive bacteria, SPn; for MIC against Gram-positive bacteria, SPn: Streptococcus pneumoniae R6, 18–20 h
Outline: as §1

[5] = test system: Bacillus anthracis sterne; assay: microbe, parasite or virus in culture; type: cell-based; details: for MIC: Bacillus anthracis, read-out: MIC against Gram-positive bacteria, BA; for MIC against Gram-positive bacteria, BA: 18–20 h
[6] = test system: Enterococcus faecalis ATCC 33186; assay: MIC, microbroth dilution, Enterococcus faecalis; type: cell-based; details: for MIC: Enterococcus faecalis; for MIC against Gram-positive bacteria, EF: Enterococcus faecalis ATCC 33186
S. aureus Newman [7] = assay: Membrane potential by flow cytometry with DiOC2; type: cell-based, Staphylococcus aureus; details: DiOC2(3); for dissipation of the membrane potential: 10 μM, 30 min
Outline: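 Exponential-phase S. aureus Newman (OD600 ≈ 0.3, Mueller-Hinton II broth) treated with test compound at 100, 10 or 1 μM for 30 min at 37°C. Cells stained 5 min with 30 μM DiOC2(3) and run on flow cytometry (10,000 events, 488 nm excitation, green and red emission). Red/green fluorescence ratio histograms compared. CCCP was the positive control; at least two independent samples.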

[8] = test system: Vero cells (kidney epithelial cells; ATCC CCL-81); assay: Cytotoxicity, CellTiter-Glo viability; type: cell-based; details: for Selectivity index: Cytotox IC50/MIC against methicillin-susceptible S. aureus Newman; for Cytotox IC50: Vero kidney cells, 72 h, 50% reduction of viability
Outline: (§2)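 Vero kidney epithelial cells exposed 72 h to test compound (final 200–0.1 μg/ml in DMEM; diluted from 10 mg/ml DMSO stocks). Viability read by CellTiter-Glo luminescence. IC50 is the concentration giving 50% viability loss, from curve fitting. Selectivity index is the cytotoxic IC50 divided by the MIC against S. aureus Newman.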

[9] = Cytotoxicity, CellTiter-Glo viability; type: cell-based; details: African green monkey, Vero cells (kidney epithelial cells; ATCC CCL-81)
Outline: as §2

[10] = test system: Streptococcus pyogenes ATCC 700294; assay: MIC, microbroth dilution, Streptococcus pyogenes; type: cell-based; details: for MIC: Streptococcus pyogenes, ATCC700294, read-out: MIC against Gram-positive bacteria, SP; for MIC against Gram-positive bacteria, SP: Streptococcus pyogenes ATCC 700294, 18–20 h
[11] = test system: Clostridium difficile BAA 1803; assay: MIC, microbroth dilution, anaerobic, Clostridium difficile; type: cell-based; details: Brain-heart infusion broth, 24 h, anaerobic; for MIC against Gram-positive bacteria, CD: Clostridium difficile BAA 1803
[12] = test system: erythrocytes of defibrinated sheep blood; assay: Hemolysis assay; type: cell-based; details: sheep erythrocytes 5% in PBS, 37°C, 90 min
Outline: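 Defibrinated sheep blood spun at 350 rcf for 20 min; plasma and buffy coat discarded. Erythrocytes washed three times in PBS pH 7.4, then made to a 5% v/v suspension. Suspension mixed 1:1 with two-fold serial dilutions of test compound, with Triton X-100 as positive control. Incubated 37°C for 90 min and centrifuged; supernatant OD540 read. Lysis = (sample − blank)/positive control; EC50 from curve fitting.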

[13] = test system: methicillin-susceptible Staphylococcus aureus Newman; assay: MIC, microbroth dilution, MSSA; type: cell-based; details: S. aureus Newman; 18–20 h
Outline: as §1

S. aureus Newman [14] = assay: Macromolecular synthesis, radiolabelled precursors; type: cell-based, Staphylococcus aureus; details: 1 and 4 × MIC, 20 min
Outline: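 Three independent S. aureus Newman cultures grown to mid-log phase (OD600 ≈ 0.3), then pulsed with 1 μCi/mL [methyl-3H]thymidine, [5,6-3H]uridine or [4,5-3H]leucine. After 5 min, test compound added at 1 and 4× its Newman MIC for 20 min at 37°C. Cold 10% TCA precipitates collected on GF/C filters, washed with 95% ethanol and counted by scintillation; expressed as relative percent activity. Controls: novobiocin, rifampicin, tetracycline.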

S. aureus Newman [15] = assay: Membrane permeability by flow cytometry with propidium iodide; type: cell-based, Staphylococcus aureus; details: 10 μM, 30 min, concentrations causing dissipation of the membrane potential
Outline: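 S. aureus Newman grown in Mueller-Hinton II broth to OD600 ≈ 0.3 and exposed to test compound at 10 μM for 30 min. Propidium iodide (10 μM) added for 10 min in the dark. Flow cytometry: 10,000 events, 488 nm excitation, red fluorescence; event histograms compared. Thioridazine at 100 μg/mL served as positive control.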

| Compound | MIC [1] [µg/mL] | MIC [2] [µg/mL] | MIC [3] [µg/mL] | MIC [4] [µg/mL] | MIC [5] [µg/mL] | Selectivity index [8] | MIC [10] [µg/mL] | MIC against Gram-positive bacteria, BS [1] [µg/mL] | MIC against Gram-positive bacteria, MRSA [2] [µg/mL] | MIC against Gram-positive bacteria, SPn [4] [µg/mL] | MIC against Gram-positive bacteria, BA [5] [µg/mL] | MIC against Gram-positive bacteria, EF ([6]; Mueller-Hinton broth, 18–20 h) [µg/mL] | Cytotox IC50 [8] [µg/mL] | MIC against Gram-positive bacteria, SP [10] [µg/mL] | MIC against Gram-positive bacteria, CD [11] [µg/mL] | Hemolysis EC50 [12] [µg/mL] | MIC against Gram-positive bacteria, MSSA [13] [µg/mL] | biosynthesis of DNA, RNA and protein (S. aureus Newman [14]) | physical integrity of the S. aureus membrane (propidium iodide uptake) (S. aureus Newman [15]) | dissipation of the membrane potential (S. aureus Newman [7]) | other results |
| --- | --- | --- | --- | --- | --- | --- | --- | --- | --- | --- | --- | --- | --- | --- | --- | --- | --- | --- | --- | --- | --- |
| CC(=O)C1=C(O)C(CC(C)C)NC1=O (centres unmarked) [Compound 2, 3-acetyl-4-hydroxy-5-isobutyl-1H-pyrrol-2(5H)-one] | > 200 | > 200 | > 200 | > 200 | > 200 | 1 | > 200 |  |  |  |  |  |  |  |  |  |  |  |  |  | MIC ([6]; ATCC33186, read-out: MIC against Gram-positive bacteria, EF): > 200 µg/mL; effect on the membrane potential (S. aureus Newman [7]; up to 100 μM): failed to affect the membrane potential; IC50 at 72 h [9]: 217 µg/mL (≈ 1100 µM) |
| CCCCCCC/C=C/C(=O)N1C(=O)/C(=C(\O)C2CCN(C(=O)OC(C)(C)C)CC2)C(=O)[C@H]1CC(C)C [Compound 10, tert-butyl4-((Z)-((R)-1-((E)-dec-2-enoyl)-5-isobutyl-2,4-dioxopyrrolidin-3-ylidene)(hydroxy)methyl) piperidine-1-carboxylate] |  |  |  |  |  |  |  | 1.56 (≈ 3.01 µM) | 0.2 (≈ 0.386 µM) | 3.13 (≈ 6.03 µM) | 0.78 (≈ 1.5 µM) | 0.39 (≈ 0.752 µM) | 14.22 | 3.13 (≈ 6.03 µM) | 0.25 (≈ 0.482 µM) | 61.61 | 0.40 (≈ 0.771 µM) |  |  |  |  |
| (Z)-1-((E)-dec-2-enoyl)-3-(1-hydroxyethylidene)-5-isobutylpyrrolidine-2,4-dione [Compound 1, reference compound] |  |  |  |  |  |  |  | 0.39 | 0.4 | 3.13 | 0.20 | 0.20 | 7.46 | 6.25 | 0.09 | 27.87 | 0.78 | reduced | did not disrupt the physical integrity |  | dissipation of the membrane potential (S. aureus Newman [7]; listed as reutericyclin): completely dissipated; Cytotox IC50 ([8]; listed as reutericyclin): 7.5 µg/mL |
| CCCCCCC/C=C/C(=O)N1C(=O)/C(=C(\O)c2ccc(F)cc2)C(=O)C1CC(C)C (centres unmarked) [Compound 13, (Z)-1-((E)-dec-2-enoyl)-3-((4-fluorophenyl)(hydroxy)methylene)-5-isobutylpyrrolidine-2,4-dione] | 0.39 (≈ 0.908 µM) | < 0.1 | < 1 | 12.5 (≈ 29.1 µM) | 0.39 (≈ 0.908 µM) | 67 | 6.25 (≈ 14.6 µM) |  |  |  |  |  |  |  |  |  |  | reduced | did not disrupt the physical integrity | reduced the membrane potential in a manner similar to reutericyclin | MIC ([6]; ATCC33186, read-out: MIC against Gram-positive bacteria, EF, Enterococcus faecalis ATCC 33186, Mueller-Hinton broth, 18–20 h): 0.2 µg/mL (≈ 0.466 µM); MIC ([11]; Clostridioides difficile, BAA1803, 24 h, read-out: MIC against Gram-positive bacteria, CD, Clostridium difficile BAA 1803): < 0.03 µg/mL |
| C/C(O)=C1\C(=O)C(CC(C)C)N(C(=O)CCCCCc2ccccc2)C1=O (centres unmarked) [Compound 5, (Z)-3-(1-hydroxyethylidene)-5-isobutyl-1-(6-phenylhexanoyl)pyrrolidine-2,4-dione] | 1.56 (≈ 4.2 µM) | < 0.1 |  | 0.78 (≈ 2.1 µM) | > 200 | 14 | 3.13 (≈ 8.43 µM) |  |  |  |  | 0.78 (≈ 2.1 µM) |  |  |  |  |  | reduced | did not disrupt the physical integrity | slightly lower than reutericyclin | fold improvement in activity over reutericyclin ([2]; MRSA N315): 4 fold; fold improvement in activity over reutericyclin ([4]; Strep. pneumoniae): 4 fold; fold improvement in activity over reutericyclin ([10]; Strep. pyogenes): 2 fold |
